Test results reported in ChEMBL document CHEMBL2169804, “Novel histone deacetylase 8 ligands without a zinc chelating group: exploring an 'upside-down' binding pose” (Bioorg Med Chem Lett, 2012).
Values belong to the molecule of their own block, whether it stands above or below them. The source made the active and inactive calls. The rule behind the calls is not given here.

Key:
Histone deacetylase 8 = target: T1, Histone deacetylase 8 (Homo sapiens, UniProt Q9BY41); assay: Inhibition of human recombinant HDAC8 using fluor de Lys as substrate preincubated for 5 mins followed by substrate addition measured after 25 mins by microplate reader analysis
T1 sequence (Q9BY41 whole entry): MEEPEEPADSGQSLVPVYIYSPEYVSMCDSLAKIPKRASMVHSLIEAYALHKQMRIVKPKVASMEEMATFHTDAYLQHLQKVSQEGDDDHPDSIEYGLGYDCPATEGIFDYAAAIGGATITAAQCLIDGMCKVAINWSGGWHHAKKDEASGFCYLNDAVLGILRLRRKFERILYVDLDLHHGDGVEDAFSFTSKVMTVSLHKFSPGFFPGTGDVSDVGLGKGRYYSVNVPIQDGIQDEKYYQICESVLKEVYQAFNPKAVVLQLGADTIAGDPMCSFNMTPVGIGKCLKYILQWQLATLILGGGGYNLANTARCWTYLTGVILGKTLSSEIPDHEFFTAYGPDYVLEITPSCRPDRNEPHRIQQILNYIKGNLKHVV

Histone deacetylase 1 [1] = target: T2, Histone deacetylase 1 (Homo sapiens, UniProt Q13547); assay: Inhibition of human recombinant HDAC1 using Boc-Lys(Ac)-AMC as substrate preincubated for 5 mins followed by substrate addition measured after 30 mins by microplate reader analysis
T2 sequence (Q13547 whole entry): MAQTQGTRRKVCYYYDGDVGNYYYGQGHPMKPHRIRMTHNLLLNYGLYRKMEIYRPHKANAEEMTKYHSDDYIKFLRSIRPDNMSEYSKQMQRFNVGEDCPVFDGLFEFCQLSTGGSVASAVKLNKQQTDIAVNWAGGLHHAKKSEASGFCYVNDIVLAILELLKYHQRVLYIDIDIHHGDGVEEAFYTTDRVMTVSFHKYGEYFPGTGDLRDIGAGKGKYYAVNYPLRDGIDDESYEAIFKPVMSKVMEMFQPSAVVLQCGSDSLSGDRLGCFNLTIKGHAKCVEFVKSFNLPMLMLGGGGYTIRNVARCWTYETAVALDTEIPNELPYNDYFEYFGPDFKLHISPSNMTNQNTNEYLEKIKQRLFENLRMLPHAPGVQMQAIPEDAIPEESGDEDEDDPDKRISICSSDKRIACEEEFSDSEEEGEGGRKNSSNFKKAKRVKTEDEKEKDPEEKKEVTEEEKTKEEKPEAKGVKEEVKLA

Histone deacetylase 2 [2] = target: T3, Histone deacetylase 2 (Homo sapiens, UniProt Q92769); assay: Inhibition of human recombinant HDAC2 using Boc-Lys(Ac)-AMC as substrate preincubated for 5 mins followed by substrate addition measured after 30 mins by microplate reader analysis
T3 sequence (Q92769 whole entry): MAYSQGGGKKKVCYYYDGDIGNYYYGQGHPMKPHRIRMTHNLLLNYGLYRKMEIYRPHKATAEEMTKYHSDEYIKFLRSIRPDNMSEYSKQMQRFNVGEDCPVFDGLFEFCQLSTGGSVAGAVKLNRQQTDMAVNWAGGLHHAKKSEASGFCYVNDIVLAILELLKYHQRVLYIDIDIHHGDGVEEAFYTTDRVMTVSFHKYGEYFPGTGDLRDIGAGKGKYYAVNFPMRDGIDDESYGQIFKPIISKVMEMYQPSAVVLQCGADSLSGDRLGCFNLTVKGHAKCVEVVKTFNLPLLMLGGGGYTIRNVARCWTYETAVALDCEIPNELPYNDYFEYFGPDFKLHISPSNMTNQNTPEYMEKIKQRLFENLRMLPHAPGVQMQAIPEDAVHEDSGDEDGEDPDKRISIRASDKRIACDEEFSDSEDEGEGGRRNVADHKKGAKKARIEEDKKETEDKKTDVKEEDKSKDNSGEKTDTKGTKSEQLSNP

Histone deacetylase 3 [3] = target: T4, Histone deacetylase 3 (Homo sapiens, UniProt O15379); assay: Inhibition of human recombinant HDAC3 using Boc-Lys(Ac)-AMC as substrate at 66 uM preincubated for 5 mins followed by substrate addition measured after 30 mins by microplate reader analysis
T4 sequence (O15379 whole entry): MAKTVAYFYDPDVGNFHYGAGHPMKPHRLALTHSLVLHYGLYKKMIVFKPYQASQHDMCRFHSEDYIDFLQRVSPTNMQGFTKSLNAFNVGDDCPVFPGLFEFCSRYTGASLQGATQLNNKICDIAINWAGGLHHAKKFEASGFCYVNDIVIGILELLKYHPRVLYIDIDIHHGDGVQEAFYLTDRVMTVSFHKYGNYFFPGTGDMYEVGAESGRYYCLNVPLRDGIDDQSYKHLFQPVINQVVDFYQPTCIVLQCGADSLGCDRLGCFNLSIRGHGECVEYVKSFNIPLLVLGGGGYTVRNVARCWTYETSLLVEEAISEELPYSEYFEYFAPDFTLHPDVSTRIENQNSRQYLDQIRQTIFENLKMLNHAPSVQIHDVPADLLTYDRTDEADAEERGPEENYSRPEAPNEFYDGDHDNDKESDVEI

[4] = target: T5, Histone deacetylase 8 (Homo sapiens) (UniProt Q9BY41); assay: Binding affinity to human recombinant HDAC8 expressed in Escherichia coli assessed as increase in enzyme biotinylation level preincubated for 3 hrs followed by denaturation measured after 60 mins by Western blot-based photoaffinity labelling method
T5 sequence (whole entry): T1 sequence (Q9BY41 whole entry)
In short: (§1)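 Probe, or probe plus competitor, preincubated 3 h at room temperature, then irradiated at 254 nm for 3 × 1 min with 1 min rests. For denaturing runs, SDS was added to 2% w/v final and held 30 min at 37 °C.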

[5] = target: T5, Histone deacetylase 8 (Homo sapiens); assay: Inhibition of human recombinant HDAC8 using fluor de Lys as substrate assessed as residual activity at 66 uM preincubated for 5 mins followed by substrate addition measured after 25 mins by microplate reader analysis
[6] = target: T5, Histone deacetylase 8 (Homo sapiens); assay: (§2) Binding affinity to human recombinant HDAC8 expressed in Escherichia coli assessed as enzyme biotinylation level at 5 uM preincubated for 3 hrs followed by denaturation measured after 60 mins by Western blot-based photoaffinity labelling method in presence of 250 uM PCI34051; in short: as §1
[7] = target: T5, Histone deacetylase 8 (Homo sapiens); assay: Binding affinity to human recombinant HDAC8 expressed in Escherichia coli assessed as increase in enzyme biotinylation level at 5 uM preincubated for 3 hrs followed by denaturation measured after 60 mins by Western blot-based photoaffinity labelling method in presence of 5 uM SAHA; in short: as §1
[8] = target: T5, Histone deacetylase 8 (Homo sapiens); assay: Binding affinity to human recombinant HDAC8 expressed in Escherichia coli assessed as increase in enzyme biotinylation level at […] preincubated for 3 hrs followed by denaturation measured after 60 mins by Western blot-based photoaffinity labelling method
[9] = target: T5, Histone deacetylase 8 (Homo sapiens); assay: Binding affinity to human recombinant HDAC8 expressed in Escherichia coli assessed as increase in enzyme biotinylation level at […] under non denaturating condition after 3 hrs by Western blot-based photoaffinity labelling method
[10] = target: T5, Histone deacetylase 8 (Homo sapiens); assay: Binding affinity to human recombinant HDAC8 expressed in Escherichia coli assessed as enzyme biotinylation level at 5 uM preincubated for 3 hrs followed by denaturation measured after 60 mins by Western blot-based photoaffinity labelling method in presence of 250 uM SAHA; in short: as §1
[11] = target: T5, Histone deacetylase 8 (Homo sapiens); assay: Binding affinity to human recombinant HDAC8 expressed in Escherichia coli assessed as enzyme biotinylation level at 5 uM preincubated for 3 hrs followed by denaturation measured after 60 mins by Western blot-based photoaffinity labelling method in presence of 250 uM TSA; in short: as §1
[12] = target: T5, Histone deacetylase 8 (Homo sapiens); assay: as §2, with “7-[4-(3,5-Dimethyl-benzyloxy)phenylcarbamoyl]heptanoic acid methyl ester” for “PCI34051”; in short: as §1
Histone deacetylase 3 [13] = target: T4, Histone deacetylase 3; assay: Inhibition of human recombinant HDAC3 using Boc-Lys(Ac)-AMC as substrate preincubated for 5 mins followed by substrate addition measured after 30 mins by microplate reader analysis
Histone deacetylase 1 [14] = target: T2, Histone deacetylase 1; assay: Inhibition of nuclear HDAC1 in human SH-SY5Y cells assessed as increase in histone H4 acetylation after 24 hrs by Western blot analysis; type: cell-based
In short: (§3)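 SH-SY5Y cells were grown to 80% confluence in 1:1 DMEM:OPTI-MEM with 10% FBS. They were treated with vehicle or compound for 24 h at 37 °C, 5% CO2, then lysed in RIPA buffer with protease and phosphatase inhibitors. Lysate containing 20 µg protein was run by SDS-PAGE and blotted with anti-acetyl α-tubulin or anti-acetyl histone H4 (1:1000) overnight at 4 °C, with anti-GAPDH as reference. Detection was by chemiluminescence on a CCD camera.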

Histone deacetylase 2 [15] = target: T3, Histone deacetylase 2; assay: Inhibition of nuclear HDAC2 in human SH-SY5Y cells assessed as increase in histone H4 acetylation after 24 hrs by Western blot analysis; type: cell-based; in short: as §3
Histone deacetylase 3 [16] = target: T4, Histone deacetylase 3; assay: Inhibition of nuclear HDAC3 in human SH-SY5Y cells assessed as increase in histone H4 acetylation after 24 hrs by Western blot analysis; type: cell-based; in short: as §3
[17] = target: T5, Histone deacetylase 8 (Homo sapiens); assay: Inhibition of nuclear HDAC8 in human SH-SY5Y cells assessed as increase in histone H4 acetylation after 24 hrs by Western blot analysis; type: cell-based; in short: as §3
[18] = target: T6, Protein deacetylase HDAC6 (Homo sapiens) (UniProt Q9UBN7); assay: Inhibition of cytoplasmic HDAC6 in human SH-SY5Y cells assessed as alpha-tubulin acetylation at 31.25 to 125 uM after 24 hrs by Western blot analysis; type: cell-based; in short: as §3
T6 sequence (whole entry): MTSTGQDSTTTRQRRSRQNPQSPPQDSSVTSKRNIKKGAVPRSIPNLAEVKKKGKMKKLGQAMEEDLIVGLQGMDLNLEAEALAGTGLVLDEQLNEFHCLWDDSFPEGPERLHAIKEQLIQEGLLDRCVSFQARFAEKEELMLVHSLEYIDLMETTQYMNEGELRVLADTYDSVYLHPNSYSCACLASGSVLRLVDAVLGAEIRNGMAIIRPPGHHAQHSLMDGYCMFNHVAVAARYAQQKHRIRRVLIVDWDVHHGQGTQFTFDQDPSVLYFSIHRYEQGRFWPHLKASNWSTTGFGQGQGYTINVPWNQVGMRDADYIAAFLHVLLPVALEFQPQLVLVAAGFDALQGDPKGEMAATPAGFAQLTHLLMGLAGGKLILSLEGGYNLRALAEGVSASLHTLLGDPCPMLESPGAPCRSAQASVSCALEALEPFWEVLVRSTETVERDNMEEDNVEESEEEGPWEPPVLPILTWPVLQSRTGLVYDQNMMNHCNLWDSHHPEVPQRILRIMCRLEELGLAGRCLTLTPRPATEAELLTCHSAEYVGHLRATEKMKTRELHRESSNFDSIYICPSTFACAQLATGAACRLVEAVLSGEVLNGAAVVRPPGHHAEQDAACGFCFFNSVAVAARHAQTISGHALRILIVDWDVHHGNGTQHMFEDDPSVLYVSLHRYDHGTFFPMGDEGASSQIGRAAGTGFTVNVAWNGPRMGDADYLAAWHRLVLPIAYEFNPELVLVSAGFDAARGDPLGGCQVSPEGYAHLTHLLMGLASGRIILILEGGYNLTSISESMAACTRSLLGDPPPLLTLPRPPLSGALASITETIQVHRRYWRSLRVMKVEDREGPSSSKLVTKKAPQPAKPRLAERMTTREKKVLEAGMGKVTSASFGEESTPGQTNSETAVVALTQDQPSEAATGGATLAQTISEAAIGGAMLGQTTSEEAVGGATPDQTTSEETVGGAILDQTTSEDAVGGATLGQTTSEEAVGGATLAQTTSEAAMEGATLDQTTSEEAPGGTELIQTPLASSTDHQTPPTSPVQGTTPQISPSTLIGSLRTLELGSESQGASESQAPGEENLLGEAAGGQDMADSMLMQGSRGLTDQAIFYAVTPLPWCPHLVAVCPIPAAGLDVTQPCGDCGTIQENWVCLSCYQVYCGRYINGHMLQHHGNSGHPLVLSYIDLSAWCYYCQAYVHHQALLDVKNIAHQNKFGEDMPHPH

[19] = target: T5, Histone deacetylase 8 (Homo sapiens); assay: (§4) Binding affinity to human recombinant HDAC8 expressed in Escherichia coli assessed as enzyme biotinylation level at 1.5 uM under non denaturating condition after 3 hrs by Western blot-based photoaffinity labelling method in presence of 37.5 and 75 uM SAHA; in short: as §1
[20] = target: T5, Histone deacetylase 8 (Homo sapiens); assay: Binding affinity to human recombinant HDAC8 expressed in Escherichia coli assessed as enzyme biotinylation level at 1.5 uM under non denaturating condition after 3 hrs by Western blot-based photoaffinity labelling method in presence of 37.5 and 75 uM TSA; in short: as §1
[21] = target: T5, Histone deacetylase 8 (Homo sapiens); assay: Binding affinity to human recombinant HDAC8 expressed in Escherichia coli assessed as enzyme biotinylation level at 1.5 uM under non denaturating condition after 3 hrs by Western blot-based photoaffinity labelling method in presence of 37.5 and 75 uM PCI34051; in short: as §1
[22] = target: T5, Histone deacetylase 8 (Homo sapiens); assay: as §4, with “7-[4-(3,5-Dimethyl-benzyloxy)phenylcarbamoyl]heptanoic acid methyl ester” for “37.5 and 75 uM SAHA”; in short: as §1
[23] = target: T5, Histone deacetylase 8 (Homo sapiens); assay: Binding affinity to human recombinant HDAC8 expressed in Escherichia coli assessed as enzyme biotinylation level at […] preincubated for 3 hrs followed by denaturation measured after 60 mins by Western blot-based photoaffinity labelling method in presence of 0.25 and […] SAHA
[24] = target: T6, Protein deacetylase HDAC6 (Homo sapiens); assay: Inhibition of cytoplasmic HDAC6 in human SH-SY5Y cells assessed as alpha-tubulin acetylation at 1 uM after 24 hrs by Western blot analysis; type: cell-based; in short: as §3

Compound: CC(C)(C)OC(=O)CCCCCCC(=O)Nc1ccc(OCc2cc(CN=[N+]=[N-])cc(N=[N+]=[N-])c2)cc1
- IC50 (Histone deacetylase 8; read-out: IC50): 42.6 µM

Compound: Cc1cc(C)cc(COc2ccc(NC(=O)CCCCCCC(=O)OC(C)(C)C)cc2)c1
- IC50 (Histone deacetylase 8; read-out: IC50): 53.2 µM

Compound: COC(=O)CCCCCCC(=O)Nc1ccc(OCc2ccccc2)cc1
- Activity [5]: > 50%
- IC50 (Histone deacetylase 8): Not Active

Compound: COC(=O)CCCCCCNC(=O)c1cc(-c2ccc(NC(=O)c3cc(CN=[N+]=[N-])cc(N=[N+]=[N-])c3)cc2)on1
- IC50 (Histone deacetylase 8; read-out: IC50): 47.1 µM

Compound: COc1cc(COc2ccc(NC(=O)CCCCCCC(=O)OCc3ccc(CN=[N+]=[N-])cc3)cc2)cc(N=[N+]=[N-])c1
- IC50 (Histone deacetylase 1 [1]): 86 µM
- IC50 (Histone deacetylase 2 [2]): 79 µM
- inhibition (Histone deacetylase 1 [14]): Dose-dependent effect
- inhibition (Histone deacetylase 2 [15]): Dose-dependent effect
- inhibition (Histone deacetylase 3 [16]): Dose-dependent effect
- inhibition [17]: Dose-dependent effect
- inhibition [18]: inactive
- inhibition (Histone deacetylase 3 [3]): inactive
- Activity [12]: inactive
- Activity [19]: inactive
- Activity [20]: inactive
- Activity [21]: inactive
- Activity [22]: inactive
- IC50 (Histone deacetylase 8; read-out: IC50): 28 µM

Compound: CCCCCCCC(=O)Nc1ccc(OCc2cc(C)cc(C)c2)cc1
- IC50 (Histone deacetylase 8): Not Active

Compound: O=C(NO)c1ccc(Cn2c3ccccc3c3ccccc32)cc1
- inhibition [24]: Active

Compound: COC(=O)CCCCCCC(=O)Nc1cnn(Cc2cc(CN=[N+]=[N-])cc(N=[N+]=[N-])c2)c1
- IC50 (Histone deacetylase 8; read-out: IC50): 36 µM

Compound: [N-]=[N+]=NCc1cc(N=[N+]=[N-])cc(C(=O)Nc2ccc(-c3cc(C(=O)NCCCCCCC(=O)NO)no3)cc2)c1
- Ki (Histone deacetylase 3 [13]): 0.023 µM

Now from value to molecule:

- IC50 (Histone deacetylase 8; read-out: IC50): 47.8 µM
Compound: COC(=O)CCCCCCC(=O)Nc1ccc(OCc2cc(C)cc(C)c2)cc1

- IC50 (Histone deacetylase 1 [1]): 111 µM
- IC50 (Histone deacetylase 2 [2]): 72 µM
- inhibition (Histone deacetylase 3 [3]): inactive
- Activity [4]: Dose-dependent effect
- IC50 (Histone deacetylase 8; read-out: IC50): 67.5 µM
Compound: COc1cc(COc2ccc(NC(=O)CCCCCCC(=O)OCCN=[N+]=[N-])cc2)cc(N=[N+]=[N-])c1

- Activity [6]: inactive
- Activity [4]: Dose-dependent effect
- Activity [7]: Active
- Activity [8]: Active
- Activity [9]: Active
- Activity [10]: inactive
- Activity [11]: inactive
- Activity [12]: inactive
- IC50 (Histone deacetylase 8; read-out: IC50): 37.4 µM
Compound: COC(=O)CCCCCCC(=O)Nc1ccc(OCc2cc(CN=[N+]=[N-])cc(N=[N+]=[N-])c2)cc1

- Ki (Histone deacetylase 3 [13]): 0.064 µM
Compound: [N-]=[N+]=NCc1cc(Cn2cc(NC(=O)CCCCCCC(=O)NO)cn2)cc(N=[N+]=[N-])c1

- Ki (Histone deacetylase 3 [13]): 0.74 µM
- Activity [4]: Dose-dependent effect
- Activity [23]: inactive
Compound: [N-]=[N+]=NCc1cc(COc2ccc(NC(=O)CCCCCCC(=O)NO)cc2)cc(N=[N+]=[N-])c1
